Experimental data taken from ChEMBL document CHEMBL1123812, “Pyrroloisoquinoline antidepressants. 2. In-depth exploration of structure-activity relationships” (J Med Chem, 1987).
pKi: −log10 of the molar value.

Legend:
Mus musculus [1] = species on record: Mus musculus; experiment: Antagonism of tetrabenazine (TBZ)-induced depression measured in mice by motor activity; assay type: functional; details: Mus musculus; read-out: ED50
In short: (§1)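 Nonfasted male Swiss Webster mice, 18–24 g, ten per dose level and in saline controls. Test compound given ip 30 min before tetrabenazine 32 mg/kg ip; dose expressed as free base. Motor activity and ptosis scored. Control response ≤90% corrected by Abbott's formula.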

[2] = molecular target: Sodium-dependent dopamine transporter (Rattus norvegicus, UniProt P23977); experiment: Inhibition of the uptake of tritiated dopamine (DA) in rat synaptosomes; assay type: subcellular, Brain
Mus musculus [3] = species on record: Mus musculus; experiment: Gross behavioral effects ascertained in mice; W indicates weak stimulant or depressant activity of little significance.; assay type: functional, organism-based
In short: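 Male Swiss Webster mice, 18–24 g, three per dose, given ip doses of 1, 3, 10, 30, 100 and 300 mg/kg. Observed for gross behavior and held for 4 days. Scored as weak (W), stimulant (S), depressant (D) or convulsant (C).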

[4] = molecular target: Norepinephrine transporter (Rattus norvegicus, UniProt Q9WTR4); experiment: Inhibition of uptake of tritiated norepinephrine (NE) in rat synaptosomes; assay type: subcellular, Brain
Mus musculus [5] = species on record: Mus musculus; experiment: Antagonism of tetrabenazine (TBZ)-induced depression in mice measured for ptosis; assay type: functional; details: Mus musculus; read-out: ED50; in short: as §1
[6] = molecular target: Sodium-dependent serotonin transporter (Rattus norvegicus) (UniProt P31652); experiment: Ability to inhibit the uptake of [3H]- serotonin(5-HT) 0.1 uM concentration at rat brain synaptosomes; assay type: functional, subcellular
In short: (§2)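 Male Wistar rat brain synaptosomes (P2 fraction): hypothalamus for NE, striatum for DA, cerebral cortex for 5-HT. Buffer is Tris- or HEPES-buffered salt medium with glucose, ascorbate and nialamide, pH 7.4 at 37 °C. Preincubated 10 min at 37 °C with compound. Uptake started with [3H]NE 100–300 nM, [3H]DA 50–300 nM or [3H]5-HT 100–200 nM, incubated 3 min (DA) or 6–10 min (NE, 5-HT). Blanks held on ice. Filtered, counted by scintillation.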

[7] = molecular target: Sodium-dependent dopamine transporter (Rattus norvegicus) (UniProt P23977); experiment: Ability to inhibit the uptake of [3H]dopamine (DA) 0.1 uM concentration at rat brain synaptosomes; assay type: functional, subcellular; in short: as §2
[8] = molecular target: Norepinephrine transporter (Rattus norvegicus) (UniProt Q9WTR4); experiment: Ability to inhibit the uptake of [3H]norepinephrine (NE) 0.1 uM concentration at rat brain synaptosomes; assay type: functional, subcellular; in short: as §2
[9] = molecular target: D(2) dopamine receptor (Rattus norvegicus) (UniProt P61169); experiment: Binding affinity towards dopamine receptor D2 at 1.0 uM concentration
In short: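 Rat brain crude synaptic membranes in 20 mM NaHEPES pH 7.5. Ligands: α1 cortex […] 0.4 nM, nonspecific with (-)-NE 100 μM, 30 min at 25 °C. […] D2 striatum [3H]spiperone 0.05 nM with (+)-butaclamol 1 μM, 45 min at 37 °C. S1 cortex [3H]5-HT 1 nM plus glutathione and MgCl2, with 5-HT 10 μM, 20 min at 37 °C. […] Samples filtered on GF/B and counted.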

Sequence of Sodium-dependent dopamine transporter (Rattus norvegicus) (P23977 whole entry): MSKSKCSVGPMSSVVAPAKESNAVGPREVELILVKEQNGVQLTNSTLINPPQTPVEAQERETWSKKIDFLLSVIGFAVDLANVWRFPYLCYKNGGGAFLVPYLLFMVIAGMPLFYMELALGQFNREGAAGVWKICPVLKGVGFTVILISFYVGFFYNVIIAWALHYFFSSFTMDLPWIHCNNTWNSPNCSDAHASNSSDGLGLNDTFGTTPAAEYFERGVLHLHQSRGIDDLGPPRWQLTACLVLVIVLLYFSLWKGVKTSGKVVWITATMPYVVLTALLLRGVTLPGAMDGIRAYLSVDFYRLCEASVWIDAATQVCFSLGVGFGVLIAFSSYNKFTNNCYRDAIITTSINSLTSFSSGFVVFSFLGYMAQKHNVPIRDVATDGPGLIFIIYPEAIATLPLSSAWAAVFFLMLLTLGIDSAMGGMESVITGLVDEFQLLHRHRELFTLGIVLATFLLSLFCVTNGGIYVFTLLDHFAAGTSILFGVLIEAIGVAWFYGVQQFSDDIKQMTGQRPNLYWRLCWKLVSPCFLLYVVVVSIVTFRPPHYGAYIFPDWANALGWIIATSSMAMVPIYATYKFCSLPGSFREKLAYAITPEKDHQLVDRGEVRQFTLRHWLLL
Sequence of Sodium-dependent dopamine transporter (P23977 whole entry): as above
Sequence of Norepinephrine transporter (Q9WTR4 whole entry): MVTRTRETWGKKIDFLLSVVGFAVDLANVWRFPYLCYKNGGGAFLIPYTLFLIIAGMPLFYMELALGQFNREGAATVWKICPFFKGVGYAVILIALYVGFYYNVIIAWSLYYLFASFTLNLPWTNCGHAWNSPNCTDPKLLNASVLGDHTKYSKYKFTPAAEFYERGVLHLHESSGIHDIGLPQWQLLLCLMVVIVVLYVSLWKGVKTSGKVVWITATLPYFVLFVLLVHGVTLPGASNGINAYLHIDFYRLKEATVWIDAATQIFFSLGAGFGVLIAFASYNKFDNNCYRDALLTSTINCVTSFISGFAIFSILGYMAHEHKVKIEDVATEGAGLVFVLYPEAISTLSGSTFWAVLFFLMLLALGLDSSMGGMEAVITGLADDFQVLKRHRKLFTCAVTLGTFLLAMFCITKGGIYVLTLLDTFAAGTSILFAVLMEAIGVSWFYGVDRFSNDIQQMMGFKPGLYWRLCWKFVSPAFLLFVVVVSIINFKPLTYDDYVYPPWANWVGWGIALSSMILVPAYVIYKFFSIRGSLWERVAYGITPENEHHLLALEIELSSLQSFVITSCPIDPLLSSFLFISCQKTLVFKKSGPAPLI
Sequence of Norepinephrine transporter (Rattus norvegicus) (Q9WTR4 as listed by the source): as the sequence (Q9WTR4 whole entry) above
Sequence of Sodium-dependent serotonin transporter (Rattus norvegicus) (P31652 whole entry): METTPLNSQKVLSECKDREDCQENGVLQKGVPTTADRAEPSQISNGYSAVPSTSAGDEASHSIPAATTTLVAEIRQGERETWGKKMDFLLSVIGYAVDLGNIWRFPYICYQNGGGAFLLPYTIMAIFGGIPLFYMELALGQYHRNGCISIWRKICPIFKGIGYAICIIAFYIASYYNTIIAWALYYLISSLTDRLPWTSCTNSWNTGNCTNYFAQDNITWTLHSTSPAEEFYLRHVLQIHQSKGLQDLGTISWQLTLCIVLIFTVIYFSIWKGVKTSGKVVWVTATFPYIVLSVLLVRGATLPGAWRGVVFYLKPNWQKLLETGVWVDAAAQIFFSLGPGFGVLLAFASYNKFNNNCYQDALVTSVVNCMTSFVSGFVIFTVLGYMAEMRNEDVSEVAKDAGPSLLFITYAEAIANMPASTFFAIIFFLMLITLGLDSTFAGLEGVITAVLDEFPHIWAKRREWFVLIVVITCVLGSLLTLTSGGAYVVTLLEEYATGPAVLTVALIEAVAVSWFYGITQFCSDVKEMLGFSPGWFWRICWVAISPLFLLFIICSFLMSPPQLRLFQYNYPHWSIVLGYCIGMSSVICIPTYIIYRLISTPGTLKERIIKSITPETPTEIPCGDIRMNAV
Sequence of D(2) dopamine receptor (Rattus norvegicus) (P61169 whole entry): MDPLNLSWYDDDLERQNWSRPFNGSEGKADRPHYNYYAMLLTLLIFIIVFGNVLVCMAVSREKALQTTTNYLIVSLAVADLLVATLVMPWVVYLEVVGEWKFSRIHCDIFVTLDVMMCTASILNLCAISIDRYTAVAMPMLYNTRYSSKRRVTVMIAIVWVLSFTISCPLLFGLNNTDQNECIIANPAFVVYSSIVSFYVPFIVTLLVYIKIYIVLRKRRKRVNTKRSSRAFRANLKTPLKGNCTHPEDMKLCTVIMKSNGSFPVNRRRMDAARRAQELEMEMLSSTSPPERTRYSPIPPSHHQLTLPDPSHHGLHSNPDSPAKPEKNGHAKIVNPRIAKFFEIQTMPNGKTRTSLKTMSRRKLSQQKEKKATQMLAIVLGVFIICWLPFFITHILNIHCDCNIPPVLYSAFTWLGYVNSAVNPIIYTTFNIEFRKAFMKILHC

SMILES	pKi [2]	pKi [4]	inhibition [6]	inhibition [7]	inhibition [8]	inhibition [9]	ED50 (Mus musculus [1])	behavior (Mus musculus [3])	ED50 (Mus musculus [5])
Br.F[C@]1(c2ccccc2)CN2CCC[C@H]2c2ccccc21	–	7.51	6%	26%	–	–	~3 mg/kg	Weak	1.2 mg/kg
Cc1ccccc1[C@@H]1CN2CCC[C@@H]2c2ccccc21	6.93	8.25	–	–	–	–	~1 mg/kg	–	~1 mg/kg
Br.Cn1ccc2c1[C@@H](c1ccccc1)CN1CCC[C@@H]21	8.01	8.12	–	–	–	–	2.4 mg/kg	Weak	~0.75 mg/kg
CC(=O)Nc1ccc([C@@H]2CN3CCC[C@H]3c3ccccc32)cc1	–	–	–	57%	27%	–	4.4 mg/kg	Weak	1.8 mg/kg
CCN1Cc2ccccc2C(c2ccccc2)C1 (stereo not given)	7.44	8.25	–	–	–	–	~10 mg/kg	Weak	~10 mg/kg
NC(=O)c1ccc([C@@H]2CN3CCC[C@@H]3c3ccccc32)cc1	7.07	7.04	–	–	–	–	–	–	–
CSc1ccccc1[C@@H]1CN2CCC[C@@H]2c2ccccc21	–	–	–	–	–	–	~0.6 mg/kg	–	~0.6 mg/kg
FC(F)(F)c1cc([C@@H]2CN3CCC[C@H]3c3ccccc32)cc(C(F)(F)F)c1	–	–	-3%	-3%	0%	–	–	–	–
FC(F)(F)c1ccccc1[C@@H]1CN2CCC[C@H]2c2ccccc21	–	–	4%	0%	12%	–	–	–	–
c1ccc([C@H]2CN3CC[C@H]3c3ccccc32)cc1	7.09	8.20	–	–	–	–	~2 mg/kg	–	1.25 mg/kg
CCn1cc(C(=O)O)c(=O)c2ccc(Cc3ccccc3)nc21 [AMFONELIC ACID]	8.14	7.39	–	–	–	–	–	–	–
N#Cc1ccc([C@@H]2CN3CCC[C@@H]3c3ccccc32)cc1	–	–	–	–	–	–	~2 mg/kg	–	~2 mg/kg
Clc1ccc([C@@H]2CN3CCC[C@H]3c3ccccc32)cc1Cl	7.51	7.80	–	–	–	–	~41 mg/kg	Weak	8 mg/kg
CSc1ccc([C@@H]2CN3CCC[C@@H]3c3ccccc32)cc1 (stereo in doubt; (-)-48b)	–	–	–	–	–	5%	–	–	–
CN1Cc2c(N)cccc2C(c2ccccc2)C1 (stereo not given) [NOMIFENSINE]	–	–	–	–	–	–	0.18 mg/kg	Partial stimulant	0.11 mg/kg
Br.COc1ccc([C@@H]2CN3CCC[C@@H]3c3ccccc32)cc1	8.28	9.10	–	–	–	–	0.27 mg/kg	Weak	0.03 mg/kg

SMILES	pKi [2]	pKi [4]	inhibition [6]	inhibition [7]	inhibition [8]	inhibition [9]	ED50 (Mus musculus [1])	behavior (Mus musculus [3])	ED50 (Mus musculus [5])
C[C@@]12CCCN1C[C@@H](c1ccc(Cl)cc1)c1ccccc12	~7.00	~7.00	21%	–	–	–	–	Weak	–
C[C@@]12CCCN1C[C@H](c1ccc(Cl)cc1)c1ccccc12	8.12	8.42	–	–	–	–	6.8 mg/kg	Weak	1.5 mg/kg
FC(F)(F)c1ccc([C@@H]2CN3CCC[C@@H]3c3ccccc32)cc1	6.89	7.97	–	–	–	–	> 3 mg/kg	–	~2 mg/kg
Br.CS(=O)(=O)c1ccc([C@@H]2CN3CCC[C@H]3c3ccccc32)cc1	–	–	–	–	–	–	> 30 mg/kg	Weak	17.7 mg/kg
Clc1ccc([C@@H]2CN3CCC[C@@H]3c3ccccc32)c(Cl)c1	–	–	–	–	–	–	~2 mg/kg	–	~1 mg/kg
c1ccc(C[C@@H]2CN3CCC[C@H]3c3ccccc32)cc1	–	–	-3%	15%	100%	–	–	–	–
Br.Clc1ccc2c(c1)[C@H]1CCCN1C[C@H]2c1ccccc1	8.60	9.21	–	–	–	–	~0.3 mg/kg	–	~0.5 mg/kg
Clc1ccc([C@@H]2CN3CCC[C@H]3c3ccccc32)cc1	–	–	–	–	–	–	8.1 mg/kg	Weak	5.4 mg/kg
Br.c1csc([C@H]2CN3CCC[C@H]3c3ccsc32)c1	7.40	7.84	–	–	–	–	~24 mg/kg	Weak	~30 mg/kg
c1ccc([C@H]2CN3CCCC[C@H]3c3ccccc32)cc1	< 6.00	7.86	–	–	–	–	> 30 mg/kg	Weak	> 30 mg/kg
CCCCc1ccc([C@@H]2CN3CCC[C@@H]3c3ccccc32)cc1	6.64	7.52	–	–	–	–	> 60 mg/kg	Weak	9.1 mg/kg
O=C(O)c1ccccc1[C@@H]1CN2CCC[C@@H]2c2ccccc21	–	–	6%	3%	0%	–	–	–	–
FC(F)(F)c1cccc([C@@H]2CN3CCC[C@@H]3c3cccc(Cl)c32)c1	–	~7.00	5%	8%	–	–	–	–	–
COc1cccc2c1[C@H](c1ccccc1)CN1CCC[C@H]21	7.91	7.94	–	–	–	–	10 mg/kg	Weak	1.2 mg/kg
FC(F)(F)c1ccc2c(c1)[C@H]1CCCN1C[C@H]2c1ccccc1	7.95	8.51	–	–	–	–	–	–	–

Second part, led by results:

pKi [2]	pKi [4]	inhibition [6]	inhibition [7]	inhibition [8]	inhibition [9]	SMILES	ED50 (Mus musculus [1])	behavior (Mus musculus [3])	ED50 (Mus musculus [5])
6.44	8.06	–	–	–	–	Br.Oc1ccccc1[C@@H]1CN2CCC[C@@H]2c2ccccc21	> 3 mg/kg	Weak	~2 mg/kg
6.59	7.39	–	–	–	–	Br.O[C@@]1(c2ccccc2)CN2CCC[C@H]2c2ccccc21	~25 mg/kg	Weak	6.2 mg/kg
8.06	7.82	–	–	–	–	COc1ccc(NC(=O)Nc2ccc([C@@H]3CN4CCC[C@H]4c4ccccc43)cc2)cc1	–	–	–
7.60	7.94	–	–	–	–	Clc1cccc2c1[C@H](c1ccccc1)CN1CCC[C@H]21	–	–	–
7.49	7.65	–	–	–	6%	Br.Oc1ccc([C@@H]2CN3CCC[C@H]3c3ccccc32)cc1O	> 30 mg/kg	Partial stimulant	1.8 mg/kg
7.58	8.82	–	–	–	–	Br.Brc1ccccc1[C@@H]1CN2CCC[C@@H]2c2ccccc21	~0.6 mg/kg	–	~1 mg/kg
7.59	8.82	–	–	–	–	FC(F)(F)c1cccc([C@@H]2CN3CCC[C@@H]3c3ccccc32)c1 (stereo in doubt; (+)-37b)	–	–	–
–	–	25%	5%	58%	–	FC(F)(F)c1cc([C@@H]2CN3CCC[C@@H]3c3ccccc32)cc(C(F)(F)F)c1	–	–	–
7.19	7.47	–	–	–	–	Clc1ccc([C@@H]2CN3CCC[C@H]3c3cc(Cl)ccc32)cc1	> 100 mg/kg	Weak	~37 mg/kg
7.61	6.93	–	–	–	–	O=C(Nc1ccccc1)Nc1ccc([C@@H]2CN3CCC[C@@H]3c3ccccc32)cc1	–	–	–
6.22	7.09	–	–	–	–	Br.c1ccc2c(c1)[C@@H](C1CCCCC1)CN1CCC[C@@H]21	6.4 mg/kg	Weak	1.9 mg/kg
6.77	7.49	–	–	–	–	FC(F)(F)c1cccc([C@@H]2CN3CCCC3c3cc(Cl)ccc32)c1 (stereo not given in full)	–	–	–
7.03	8.47	–	–	–	–	Br.O=[N+]([O-])c1ccc([C@@H]2CN3CCC[C@@H]3c3ccccc32)cc1	0.17 mg/kg	Weak	0.08 mg/kg
6.55	7.94	–	–	–	–	Fc1cccc(Cl)c1[C@@H]1CN2CCC[C@@H]2c2ccccc21	> 3 mg/kg	–	> 3 mg/kg
–	–	–	0%	7%	–	Br.c1ccc([C@@H]2Cc3ccccc3[C@@H]3CCCN23)cc1	> 30 mg/kg	Weak	0.87 mg/kg
6.92	7.56	–	–	–	–	Br.COc1ccc([C@@H]2CN3CCC[C@H]3c3ccccc32)cc1	~50 mg/kg	Weak	3 mg/kg
7.55	8.09	–	–	–	–	O[C@]1(c2ccccc2)CN2CCC[C@H]2c2ccccc21	8.4 mg/kg	Weak	1.6 mg/kg
8.55	8.66	–	–	–	–	COc1ccc2c(c1)[C@H]1CCCN1C[C@H]2c1ccccc1	–	–	–
–	–	1%	5%	1%	–	O=C(O)c1ccccc1[C@@H]1CN2CCC[C@H]2c2ccccc21	–	–	–
